The values below come from publication PMC6468299 (Nucleic Acids Research, 2019).

For test [1], the target named is Human mitochondrial RNA polymerase (POLRMT) (Homo sapiens, UniProt O00411). The test is described as follows: POLRMT primer extension. It counts as biochemical. Put shortly: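 Reactions contained 200 nM DNA template, 25 nM Atto-425-labelled 12-mer RNA primer and 300 nM human POLRMT. Substrate was 1 mM NTP or 2′-F-NTP, or mixtures from 100:1 to 1:100 (1:1 both 1 mM). Products were resolved by fluorescence anion-exchange HPLC (ex 436/em 485 nm, pH 11 NaBr gradient). Products under 1.0% peak area were called not detected.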

The target in test [2] is T1, human mitochondrial DNA polymerase γ (Pol-γ exo-mutant) (Homo sapiens, UniProt P54098, D198A/E200A).
T1 sequence (P54098 26-1239 D198A/E200A limits assumed): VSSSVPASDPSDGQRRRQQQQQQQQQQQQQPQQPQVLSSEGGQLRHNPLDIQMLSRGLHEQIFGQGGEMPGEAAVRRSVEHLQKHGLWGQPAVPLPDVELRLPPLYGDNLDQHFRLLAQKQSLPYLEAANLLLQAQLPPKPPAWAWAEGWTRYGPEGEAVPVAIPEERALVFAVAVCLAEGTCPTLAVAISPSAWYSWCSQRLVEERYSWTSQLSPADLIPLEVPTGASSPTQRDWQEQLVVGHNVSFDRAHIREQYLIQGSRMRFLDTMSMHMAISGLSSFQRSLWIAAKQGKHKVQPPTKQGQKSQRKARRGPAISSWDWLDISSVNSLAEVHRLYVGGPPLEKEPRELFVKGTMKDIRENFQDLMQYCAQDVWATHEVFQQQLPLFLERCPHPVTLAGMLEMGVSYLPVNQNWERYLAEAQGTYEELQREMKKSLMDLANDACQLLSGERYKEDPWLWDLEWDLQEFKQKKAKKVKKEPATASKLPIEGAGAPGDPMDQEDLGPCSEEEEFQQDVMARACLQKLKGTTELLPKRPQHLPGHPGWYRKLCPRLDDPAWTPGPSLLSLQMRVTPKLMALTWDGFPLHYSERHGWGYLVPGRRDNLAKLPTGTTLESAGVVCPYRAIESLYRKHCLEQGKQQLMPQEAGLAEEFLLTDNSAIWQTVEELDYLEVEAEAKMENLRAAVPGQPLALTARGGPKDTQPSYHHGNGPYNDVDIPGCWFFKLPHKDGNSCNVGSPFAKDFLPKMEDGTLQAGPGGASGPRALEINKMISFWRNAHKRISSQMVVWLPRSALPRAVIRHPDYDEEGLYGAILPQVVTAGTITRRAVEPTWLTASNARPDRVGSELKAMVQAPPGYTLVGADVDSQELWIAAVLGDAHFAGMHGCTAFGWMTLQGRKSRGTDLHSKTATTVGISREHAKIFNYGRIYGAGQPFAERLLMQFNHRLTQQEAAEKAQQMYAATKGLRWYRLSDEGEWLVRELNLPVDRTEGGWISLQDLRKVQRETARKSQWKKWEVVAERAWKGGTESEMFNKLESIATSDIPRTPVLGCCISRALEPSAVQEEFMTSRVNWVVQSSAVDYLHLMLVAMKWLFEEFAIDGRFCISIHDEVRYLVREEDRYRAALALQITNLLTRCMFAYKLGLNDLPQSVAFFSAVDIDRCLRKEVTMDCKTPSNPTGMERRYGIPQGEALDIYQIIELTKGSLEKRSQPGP
Briefly: Pol-γ primer extension. It counts as biochemical. In a few lines: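 Exonuclease-deficient human Pol-γ (40 units) was used with 100 nM DNA template and 100 nM Atto-425-labelled 14-mer DNA primer. Substrate was 1 mM dNTP or 2′-F-NTP, or mixtures 100:1 to 1:100 (1:1 both 1 mM). Products were separated by fluorescence IEX-HPLC (ex 436/em 485 nm) at pH 11. Products under 1.0% peak area were called not detected.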

Marks after values point to notes of the source that are not given here.

Human mitochondrial RNA polymerase (POLRMT), sequence (O00411 42-1230): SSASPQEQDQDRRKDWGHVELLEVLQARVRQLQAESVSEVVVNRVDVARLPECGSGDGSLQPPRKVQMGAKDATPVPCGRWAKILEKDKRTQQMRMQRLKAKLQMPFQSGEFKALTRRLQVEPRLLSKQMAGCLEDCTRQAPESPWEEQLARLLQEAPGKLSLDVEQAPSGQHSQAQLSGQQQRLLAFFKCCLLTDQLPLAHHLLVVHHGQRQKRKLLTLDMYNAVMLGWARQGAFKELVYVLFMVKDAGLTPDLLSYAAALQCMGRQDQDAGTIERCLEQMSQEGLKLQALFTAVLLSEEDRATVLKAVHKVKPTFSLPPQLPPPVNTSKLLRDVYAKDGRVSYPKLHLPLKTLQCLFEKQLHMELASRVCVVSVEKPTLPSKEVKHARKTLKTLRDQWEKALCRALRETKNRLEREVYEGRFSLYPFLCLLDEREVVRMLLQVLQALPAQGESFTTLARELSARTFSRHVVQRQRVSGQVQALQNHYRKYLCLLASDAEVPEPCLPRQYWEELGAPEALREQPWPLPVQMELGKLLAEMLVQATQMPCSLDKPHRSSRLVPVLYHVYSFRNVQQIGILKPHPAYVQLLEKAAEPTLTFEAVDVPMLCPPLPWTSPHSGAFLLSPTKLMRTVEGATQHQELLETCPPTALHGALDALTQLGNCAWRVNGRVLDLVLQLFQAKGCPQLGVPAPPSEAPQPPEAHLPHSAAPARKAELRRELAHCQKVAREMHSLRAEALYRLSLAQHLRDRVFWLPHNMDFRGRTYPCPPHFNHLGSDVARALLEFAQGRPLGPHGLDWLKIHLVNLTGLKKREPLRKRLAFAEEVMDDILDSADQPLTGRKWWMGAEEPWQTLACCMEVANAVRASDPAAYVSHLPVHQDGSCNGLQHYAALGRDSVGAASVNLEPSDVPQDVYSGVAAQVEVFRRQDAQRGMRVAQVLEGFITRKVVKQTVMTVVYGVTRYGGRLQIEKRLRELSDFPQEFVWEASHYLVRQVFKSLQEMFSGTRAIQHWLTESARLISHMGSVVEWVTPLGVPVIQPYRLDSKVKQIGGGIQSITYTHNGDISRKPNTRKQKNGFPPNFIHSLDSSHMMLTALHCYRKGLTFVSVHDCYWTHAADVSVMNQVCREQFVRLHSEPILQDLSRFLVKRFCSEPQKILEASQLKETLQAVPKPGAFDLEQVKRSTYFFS

In the case of `Nc1ncnc2c1ncn2[C@@H]1O[C@H](COP(=O)(O)OP(=O)(O)OP(=O)(O)O)[C@@H](O)[C@H]1F` [2′-F-ATP], the “% 2′-F product” value in test [1] (F only) is 42.6^a %; in test [1] (Native:F ratio 1:1) it was “ND (not detected (integration peak area <1.0%))”; in test [1] (Native:F ratio 1:10), “ND (not detected (integration peak area <1.0%))”; in test [1] (Native:F ratio 1:100), “ND (not detected (integration peak area <1.0%))”; in test [2] (F only), 94.2^a %; in test [2] (Native:F ratio 1:1), “ND (not detected (integration peak area <1.0%))”. Also, the “% 2′-F product” value in test [2] (Native:F ratio 1:10) is “ND (not detected (integration peak area <1.0%))”; in test [2] (Native:F ratio 1:100), 17.6^b %. In addition, the “% Native product” value in test [1] (Native only (no 2′-F-NTP)) is recorded as 69.2^a %; in test [1] (Native:F ratio 1:1), 67.8^a %; in test [1] (Native:F ratio 1:10), 63.5^a %; in test [1] (Native:F ratio 1:100), 51.4^a %; in test [2] (Native only (no 2′-F-NTP)) it was 95.9^a %; in test [2] (Native:F ratio 1:1) it was 96.3^a %. For the same molecule, the “% Native product” value is recorded as 97.1^a % in test [2] (Native:F ratio 1:10) and 79.8^b % in test [2] (Native:F ratio 1:100).

With `Nc1ccn([C@@H]2O[C@H](COP(=O)(O)OP(=O)(O)OP(=O)(O)O)[C@@H](O)[C@H]2F)c(=O)n1` [2′-F-CTP], the “% 2′-F product” value was 58.7^a % in test [1] (F only); “ND (not detected (integration peak area <1.0%))” in test [1] (Native:F ratio 1:1); “ND (not detected (integration peak area <1.0%))” in test [1] (Native:F ratio 1:10); 9.1^b % in test [1] (Native:F ratio 1:100); 94.0^a % in test [2] (F only); “ND (not detected (integration peak area <1.0%))” in test [2] (Native:F ratio 1:1). The “% 2′-F product” value in test [2] (Native:F ratio 1:10) was 4.4^b %; in test [2] (Native:F ratio 1:100), 30.9^b %. Moreover, the “% Native product” value in test [1] (Native only (no 2′-F-NTP)) was 48.8^a %; in test [1] (Native:F ratio 1:1) it was 39.3^a %; in test [1] (Native:F ratio 1:10) it was 43.7^a %; in test [1] (Native:F ratio 1:100) it was 37.0^b %; in test [2] (Native only (no 2′-F-NTP)), 97.3^a %; in test [2] (Native:F ratio 1:1), 96.2^a %. The “% Native product” value in test [2] (Native:F ratio 1:10) is 90.6^b %; in test [2] (Native:F ratio 1:100), 64.5^b %.

For `Nc1nc2c(ncn2[C@@H]2O[C@H](COP(=O)(O)OP(=O)(O)OP(=O)(O)O)[C@@H](O)[C@H]2F)c(=O)[nH]1` [2′-F-GTP], the “% 2′-F product” value was 78.9^a % in test [1] (F only); “ND (not detected (integration peak area <1.0%))” in test [1] (Native:F ratio 1:1); “ND (not detected (integration peak area <1.0%))” in test [1] (Native:F ratio 1:10); 8.9^b % in test [1] (Native:F ratio 1:100); 73.9^a % in test [2] (F only); “ND (not detected (integration peak area <1.0%))” in test [2] (Native:F ratio 1:1). Also, the “% 2′-F product” value is recorded as “ND (not detected (integration peak area <1.0%))” in test [2] (Native:F ratio 1:10) and 23.7^b % in test [2] (Native:F ratio 1:100). Besides, the “% Native product” value in test [1] (Native only (no 2′-F-NTP)) is 95.0^a %; in test [1] (Native:F ratio 1:1), 96.4^a %; in test [1] (Native:F ratio 1:10) it was 83.4^a %; in test [1] (Native:F ratio 1:100), 69.2^b %; in test [2] (Native only (no 2′-F-NTP)) it was 89.2^a %; in test [2] (Native:F ratio 1:1), 85.0^a %. The “% Native product” value in test [2] (Native:F ratio 1:10) is listed as 88.9^a %; in test [2] (Native:F ratio 1:100), 56.0^b %.

On to `O=c1ccn([C@@H]2O[C@H](COP(=O)(O)OP(=O)(O)OP(=O)(O)O)[C@@H](O)[C@H]2F)c(=O)[nH]1` [2′-F-UTP], for which the “% 2′-F product” value is on record as 31.8^a % in test [1] (F only); “ND (not detected (integration peak area <1.0%))” in test [1] (Native:F ratio 1:1); “ND (not detected (integration peak area <1.0%))” in test [1] (Native:F ratio 1:10); “ND (not detected (integration peak area <1.0%))” in test [1] (Native:F ratio 1:100); 87.3^a % in test [2] (F only); “ND (not detected (integration peak area <1.0%))” in test [2] (Native:F ratio 1:1). Further, the “% 2′-F product” value is 2.9^b % in test [2] (Native:F ratio 1:10) and 7.6^b % in test [2] (Native:F ratio 1:100). Besides, the “% Native product” value is listed as 40.8^a % in test [1] (Native only (no 2′-F-NTP)); 32^a % in test [1] (Native:F ratio 1:1); 45.3^a % in test [1] (Native:F ratio 1:10); 35.6^a % in test [1] (Native:F ratio 1:100); 83.3^a % in test [2] (Native only (no 2′-F-NTP)); 83.8^a % in test [2] (Native:F ratio 1:1). The “% Native product” value is 90.0^b % in test [2] (Native:F ratio 1:10) and 80.1^b % in test [2] (Native:F ratio 1:100).

In the case of `O=c1[nH]c(=O)n([C@@H]2O[C@H](COP(=O)(O)OP(=O)(O)OP(=O)(O)O)[C@@H](O)[C@@H]2F)cc1I` [FIAU-TP, fialuridine triphosphate, reference compound], the “% 2′-F product” value is 21.0^a % in test [1] (F only); “ND (not detected (integration peak area <1.0%))” in test [1] (Native:F ratio 1:1); “ND (not detected (integration peak area <1.0%))” in test [1] (Native:F ratio 1:10); 1.1^b % in test [1] (Native:F ratio 1:100); 94.4^a % in test [2] (F only); 4.5^b % in test [2] (Native:F ratio 1:1). Besides, the “% 2′-F product” value in test [2] (Native:F ratio 1:10) was 44.0^b %; in test [2] (Native:F ratio 1:100), 82.7^b %. Besides, the “% Native product” value in test [1] (Native only (no 2′-F-NTP)) is on record as 34.6^a %; in test [1] (Native:F ratio 1:1) it was 25.1^a %; in test [1] (Native:F ratio 1:10) it was 25.4^a %; in test [1] (Native:F ratio 1:100), 24.10^b %; in test [2] (Native only (no 2′-F-NTP)) it was 98.3^a %; in test [2] (Native:F ratio 1:1) it was 91.7^b %.
